Marks after values point to notes of the source that are not given here.
Experiments:
glucose infusion rate = assay: 30-hour automated euglycaemic clamp; type: in vivo, patients with type 1 diabetes mellitus (human); conditions: for AUCGIR0–6h, geometric mean (90% CI): 0-6 h; for AUCGIR0–6h, geometric mean (90% CI) / AUCGIR6–30h, geometric mean (90% CI): N = 111 MYL-1501D, 111 US IG, 113 EU IG; for AUCGIR6–30h, geometric mean (90% CI): 6-30 h
[1] = Single-dose safety and local tolerability; type: in vivo, patients with type 1 diabetes mellitus (human); conditions: for Hypoglycaemic events at various time points after the clamp period: > 30 hours after injection, considered a side effect of the patients' usual insulin treatment; for Number of AEs during or after administration / Patients who experienced AEs during or after administration / Patients who experienced AEs during or after administration, percentage: safety population N = 114
Method in brief: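 Randomised crossover in which each patient received three insulin glargine preparations as single s.c. 0.4 U/kg doses, at visits 5–28 days apart (minimum 5-day washout). Each dose was given under a 30-h automated euglycaemic clamp. Safety and injection-site tolerability were assessed at each visit: AEs, haematology, biochemistry, urinalysis, physical exam, vital signs, ECGs and blood glucose. Hypoglycaemia was graded severe/symptomatic/asymptomatic. Results were summarised descriptively.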

[2] = LC–MS/MS; for AUCins.0‐6h of M1, geometric mean (90% CI) / AUCins.6‐30h of M1, geometric mean (90% CI): secondary PK endpoint, 87 US IG; for AUCins.0‐6h of M1, geometric mean (90% CI): N = 85 MYL-1501D, 84 EU IG; for AUCins.6‐30h of M1, geometric mean (90% CI): N = 87 MYL-1501D, 86 EU IG
[3] = ELISA, ratio of treatments vs US IG
[4] = secondary PD, vs US IG, N = 111
[5] = vs US IG, N = 74 (MYL-1501D), 72 (EU IG)

Substance	AUCGIR0–6h, geometric mean (90% CI) (glucose infusion rate; secondary PD)	AUCGIR6–30h, geometric mean (90% CI) (glucose infusion rate; secondary PD)	Hypoglycaemic events at various time points after the clamp period [1]	Injection site reactions ([1]; mild, single s.c. 0.4 U/kg)	Tolerability ([1]; single s.c. 0.4 U/kg)	Number of AEs during or after administration ([1]; single s.c. 0.4 U/kg)	Patients who experienced AEs during or after administration ([1]; single s.c. 0.4 U/kg)	Patients who experienced AEs during or after administration, percentage ([1]; single s.c. 0.4 U/kg)	AUCins.0‐6h of M1, geometric mean (90% CI) [2]	AUCins.6‐30h of M1, geometric mean (90% CI) [2]	AUCGIR0–30h (secondary analysis), geometric LS mean ratio (90% CI) vs US IG (glucose infusion rate; including very low response profiles, linear mixed model, vs US IG, n = 111)	GIRmax, geometric LS mean ratio (90% CI) vs US IG (glucose infusion rate; primary PD, vs US IG, N = 102)	AUCGIR0–6h, geometric LS mean ratio (90% CI) vs US IG (glucose infusion rate; [4])	AUCGIR6–30h, geometric LS mean ratio (90% CI) vs US IG (glucose infusion rate; [4])	AUCins.0–30h, geometric LS mean ratio (90% CI) vs US IG ([3]; N = 107)	Cins.max, geometric LS mean ratio (90% CI) vs US IG ([3]; N = 110)	AUCins.0‐6h of M1, geometric LS mean ratio (90% CI) vs US IG ([2]; vs US IG, N = 73 (MYL-1501D), 71 (EU IG))	AUCins.0–30h of M1, geometric LS mean ratio (90% CI) vs US IG [2, 5]	AUCins.6‐30h of M1, geometric LS mean ratio (90% CI) vs US IG [2, 5]	Cins.max of M1, geometric LS mean ratio (90% CI) vs US IG [2, 5]
insulin glargine [US IG]	88.3 (59.7–131) mg/kg	522 (384–710) mg/kg	16	one	generally well tolerated	34 AEs	20 patients	17.9%	192 (171–217) pmol·h/L	1086 (1000–1179) pmol·h/L										
insulin glargine [EU IG]	72.8 (49.4–107) mg/kg	567 (418–769) mg/kg	six		generally well tolerated	34 AEs	24 patients	21.1%	203 (180–229) pmol·h/L	1088 (1001–1181) pmol·h/L	0.96 (0.77–1.20) ^e	0.98 (0.90–1.07)	0.82 (0.55–1.23)	1.09 (0.79–1.48)	1.02 (0.95–1.09)	1.00 (0.93–1.08)	1.06 (0.93–1.20)	1.01 (0.94–1.08)	1.00 (0.93–1.08)	1.02 (0.96–1.08)

Reference: article PMC7079113 (Diabetes, Obesity & Metabolism, 2019)
